Data: ChEMBL document CHEMBL4371044, “Celastrol Promotes Weight Loss in Diet-Induced Obesity by Inhibiting the Protein Tyrosine Phosphatases PTP1B and TCPTP in the Hypothalamus” (J Med Chem, 2018)
Calls of active or inactive are those of the source. The rule behind the calls is not given here.

Columns and labels:
[1] = target: T1, Tyrosine-protein phosphatase non-receptor type 2 (Homo sapiens) (UniProt P17706); assay: Inhibition of human N-terminal His6-tagged TCPTP catalytic domain (1 to 336 residues) expressed in Escherichia coli strain Rosetta2 (DE3) up to 500 uM using pNPP as substrate preincubated for 10 mins followed by substrate addition and measured after 10 mins by […]
T1 sequence (whole entry): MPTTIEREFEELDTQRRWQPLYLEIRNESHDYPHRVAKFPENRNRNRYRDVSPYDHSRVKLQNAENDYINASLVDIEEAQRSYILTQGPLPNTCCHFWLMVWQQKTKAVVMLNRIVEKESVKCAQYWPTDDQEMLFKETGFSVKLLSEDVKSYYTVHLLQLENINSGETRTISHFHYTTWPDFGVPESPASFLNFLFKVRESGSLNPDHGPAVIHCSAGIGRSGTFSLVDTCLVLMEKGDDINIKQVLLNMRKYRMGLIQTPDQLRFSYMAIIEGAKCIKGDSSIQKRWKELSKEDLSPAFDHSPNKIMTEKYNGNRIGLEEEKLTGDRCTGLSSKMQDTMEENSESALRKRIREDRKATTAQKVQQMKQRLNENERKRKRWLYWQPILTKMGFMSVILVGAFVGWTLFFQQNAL

[2] = target: T2, Tyrosine-protein phosphatase non-receptor type 1 (Homo sapiens) (UniProt P18031); assay: Inhibition of human N-terminal His6-tagged PTP1B catalytic domain (1 to 393 residues) expressed in Escherichia coli strain Rosetta2 (DE3) using DiFMUP as substrate preincubated for 10 mins followed by substrate addition and measured after 10 mins in presence of 0.05% Tween20 by fluorescence assay
T2 sequence (whole entry): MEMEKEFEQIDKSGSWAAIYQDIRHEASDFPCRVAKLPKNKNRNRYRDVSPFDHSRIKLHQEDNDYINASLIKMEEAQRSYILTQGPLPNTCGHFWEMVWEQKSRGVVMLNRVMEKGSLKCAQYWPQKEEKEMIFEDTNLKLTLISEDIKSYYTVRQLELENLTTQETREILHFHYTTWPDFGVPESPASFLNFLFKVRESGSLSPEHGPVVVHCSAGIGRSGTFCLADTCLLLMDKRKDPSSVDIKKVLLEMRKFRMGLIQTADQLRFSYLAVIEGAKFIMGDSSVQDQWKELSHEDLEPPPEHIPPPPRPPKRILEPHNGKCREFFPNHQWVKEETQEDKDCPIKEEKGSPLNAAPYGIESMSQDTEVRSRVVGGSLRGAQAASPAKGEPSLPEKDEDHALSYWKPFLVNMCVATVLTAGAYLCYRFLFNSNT
Procedure, shortened: (§1)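 DiFMUP IC50 assay (1 nM enzyme, 10 min preincubation, substrate at Km, 37 °C, ex 358/em 455 nm), repeated as an aggregation check under three altered conditions: 10-fold enzyme (10 nM), 0.05% Tween 20, or 0.1 mg/mL BSA in buffer.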

[3] = tested on: Mus musculus; assay: Antiobesity activity in high fat diet-induced obese Ptpn1fl/fl/Ptpn2fl/fl null C57BL/6 mouse assessed as hypophagia at 100 ug/kg, ip for 10 consecutive days; format: functional, organism-based
[4] = target: T3, Tyrosine-protein phosphatase non-receptor type 2 (Homo sapiens, UniProt P17706); assay: (§2) Inhibition of human N-terminal His6-tagged TCPTP catalytic domain (1 to 336 residues) expressed in Escherichia coli strain Rosetta2 (DE3) using DiFMUP as substrate preincubated for 10 mins followed by substrate addition and measured after 10 mins by fluorescence assay
T3 sequence (P17706 whole entry): T1 sequence (whole entry)
Procedure, shortened: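 Tag-cleaved, SEC-purified enzyme at 1 nM, preincubated 10 min with compound at 15 concentrations from 0–500 μM (5% DMSO final) in 25 mM Bis-Tris propane pH 7.5, 50 mM NaCl, 2 mM EDTA. DiFMUP added at each construct's Km (10, 7, 10, 9 μM for PTP1B1−298, PTP1B1−393, TCPTP1−296, TCPTP1−336). Read ex 358/em 455 nm continuously 10 min at 37 °C; triplicate; log(inhibitor)-response fit.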

[5] = tested on: Mus musculus; assay: Antiobesity activity in high fat diet-induced obese Ptpn1fl/fl null C57BL/6 mouse assessed as hypophagia at 100 ug/kg, ip for 10 consecutive days; format: functional, organism-based
[6] = target: T4, Tyrosine-protein phosphatase non-receptor type 1 (Homo sapiens, UniProt P18031); assay: Binding affinity to human N-terminal His6-tagged PTP1B catalytic domain (1 to 298 residues) expressed in Escherichia coli strain Rosetta2 (DE3) by switch sense technology based assay
T4 sequence (P18031 whole entry): T2 sequence (whole entry)
Procedure, shortened: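 switchSENSE, fluorescence proximity mode: PTP1B1−298 immobilized on chip, analyte injected at increasing concentrations up to 100 μM at 100 μL/min in PE40 buffer (10 mM phosphate pH 7.4, 40 mM NaCl, 50 μM EGTA/EDTA, 0.05% Tween 20). Buffer rinse for dissociation, recorded at the three highest concentrations; kon, koff, KD fitted.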

[7] = target: T2, Tyrosine-protein phosphatase non-receptor type 1 (Homo sapiens); assay: Non-competitive inhibition of human N-terminal His6-tagged PTP1B catalytic domain (1 to 393 residues) expressed in Escherichia coli strain Rosetta2 (DE3) at 500 uM in presence of 4'-aminoxanilic acid by STD-NMR spectroscopic method
[8] = target: T1, Tyrosine-protein phosphatase non-receptor type 2 (Homo sapiens); assay: Inhibition of human N-terminal His6-tagged TCPTP catalytic domain (1 to 336 residues) expressed in Escherichia coli strain Rosetta2 (DE3) using DiFMUP as substrate preincubated for 10 mins followed by substrate addition and measured after 10 mins in presence of 0.05% Tween20 by fluorescence assay; procedure, shortened: as §1
[9] = target: T1, Tyrosine-protein phosphatase non-receptor type 2 (Homo sapiens); assay: as §2, with “10 mins in presence of 10 fold higher enzyme concentration by fluorescence” for “10 mins by fluorescence”; procedure, shortened: as §1
[10] = target: T4, Tyrosine-protein phosphatase non-receptor type 1; assay: Binding affinity to human N-terminal His6-tagged PTP1B catalytic domain (1 to 298 residues) expressed in Escherichia coli strain Rosetta2 (DE3) assessed as association rate constant […]
[11] = target: T2, Tyrosine-protein phosphatase non-receptor type 1 (Homo sapiens); assay: Binding affinity to human N-terminal His6-tagged PTP1B catalytic domain (1 to 298 residues) expressed in Escherichia coli strain Rosetta2 (DE3) by NMR spectroscopy
Procedure, shortened: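 100 μM 2H(~70%)/15N-labelled PTP1B1−298 in 100 mM d11-Tris pH 7.5, 75 mM NaCl, 10% D2O at 20 °C. Compound added to 250 μM (0.5% DMSO-d6); 1H,15N TROSY at 800 MHz against DMSO-only reference; amide chemical shift perturbations computed.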

[12] = target: T2, Tyrosine-protein phosphatase non-receptor type 1 (Homo sapiens); assay: Inhibition of human N-terminal His6-tagged PTP1B catalytic domain (1 to 298 residues) expressed in Escherichia coli strain Rosetta2 (DE3) up to 500 uM using pNPP as substrate preincubated for 10 mins followed by substrate addition and measured after 10 mins by […]
[13] = target: T2, Tyrosine-protein phosphatase non-receptor type 1 (Homo sapiens); assay: Inhibition of human N-terminal His6-tagged PTP1B catalytic domain (1 to 393 residues) expressed in Escherichia coli strain Rosetta2 (DE3) using DiFMUP as substrate preincubated for 10 mins followed by substrate addition and measured after 10 mins in presence of 0.1 mg/ml BSA by fluorescence assay; procedure, shortened: as §1

Structure (SMILES): CC1=C(O)C(=O)C=C2C1=CC=C1[C@@]2(C)CC[C@@]2(C)[C@@H]3C[C@](C)(C(=O)O)CC[C@]3(C)CC[C@]12C [CELASTROL]
- inhibition [1]: Active
- inhibition [2]: Active
- Activity [3]: Active
- IC50 [4]: 18.8 µM
- Activity [5]: Active
- Kd [6]: 6.08 µM
- inhibition [7]: Active
- inhibition [8]: Active
- inhibition [9]: Active
- kon [10]: 59.46 M⁻¹ s⁻¹
- Activity [11]: Active
- inhibition [12]: Active
- inhibition [13]: Active
